# In ChEMBL document CHEMBL1151428, “Capability of 11 antipneumococcal antibiotics to select for resistance by multistep and single-step methodologies” (2007):
# Assays:
# Assay type in all cases: functional
# [1] = tested on: Streptococcus pneumoniae; assay: Antimicrobial activity against drug-resistant Streptococcus pneumoniae isolate 3009 after 50 passages by multi-step resistance selection technique
# Method in brief: (§1)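 Daily serial passage in subinhibitory drug levels in 1 ml cation-adjusted Mueller-Hinton broth with 5% lysed horse blood; fresh broth for tigecycline. Each day, 10 μl were taken from the tube one to two dilutions below the MIC whose turbidity matched the growth control, and used to set the next MIC. […] MIC by macrodilution.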
# [2] = tested on: Streptococcus pneumoniae; assay: Antimicrobial activity against drug-resistant Streptococcus pneumoniae isolate 24 by NCCLS M7-A7 method
# [3] = tested on: Streptococcus pneumoniae; assay: Antimicrobial activity against drug-resistant Streptococcus pneumoniae isolate 3676 by NCCLS M7-A7 method
# [4] = tested on: Streptococcus pneumoniae; assay: Antimicrobial activity against drug-resistant Streptococcus pneumoniae isolate 1076 after 35 passages with moxifloxacin measured after 10 antibiotic-free subculture by multi-step resistance selection technique
# Method in brief: (§2)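 Mutants selected by daily broth passage in subinhibitory drug in cation-adjusted Mueller-Hinton broth with 5% lysed horse blood. Stability was tested by 10 daily passages on blood agar without antibiotic, then macrodilution MIC.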
# [5] = tested on: Streptococcus pneumoniae; assay: Antimicrobial activity against drug-resistant Streptococcus pneumoniae isolate 3243 after 33 passages with azithromycin measured after 10 antibiotic-free subculture by multi-step resistance selection technique; method in brief: as §2
# [6] = tested on: Streptococcus pneumoniae; assay: Antimicrobial activity against drug-resistant Streptococcus pneumoniae isolate 37 by NCCLS M7-A7 method
# [7] = tested on: Streptococcus pneumoniae; assay: Antimicrobial activity against drug-resistant Streptococcus pneumoniae isolate 3274 by NCCLS M7-A7 method
# [8] = tested on: Streptococcus pneumoniae; assay: Antimicrobial activity against drug-resistant Streptococcus pneumoniae isolate 3243 after 50 passages by multi-step resistance selection technique; method in brief: as §1
# [9] = tested on: Streptococcus pneumoniae; assay: Antimicrobial activity against drug-resistant Streptococcus pneumoniae isolate 3413 after 50 passages by multi-step resistance selection technique
# Method in brief: (§3)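 Daily serial passage in subinhibitory drug levels in 1 ml cation-adjusted Mueller-Hinton broth with 5% lysed horse blood; fresh broth for tigecycline. Each day, 10 μl were taken from the tube one to two dilutions below the MIC whose turbidity matched the growth control, and used to set the next MIC. MIC by macrodilution.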
# [10] = tested on: Streptococcus pneumoniae; assay: Antimicrobial activity against drug-resistant Streptococcus pneumoniae isolate 1077 by NCCLS M7-A7 method
# [11] = tested on: Streptococcus pneumoniae; assay: Antimicrobial activity against drug-resistant Streptococcus pneumoniae isolate 3009 after 21 passages with gemifloxacin measured after 10 antibiotic-free subculture by multi-step resistance selection technique; method in brief: as §2
# [12] = tested on: Streptococcus pneumoniae; assay: Antimicrobial activity against drug-resistant Streptococcus pneumoniae isolate 3413 by NCCLS M7-A7 method
# [13] = tested on: Streptococcus pneumoniae; assay: Antimicrobial activity against drug-resistant Streptococcus pneumoniae isolate 1076 after 14 passages with Telithromycin measured after 10 antibiotic-free subculture by multi-step resistance selection technique; method in brief: as §2
# [14] = tested on: Streptococcus pneumoniae; assay: Antimicrobial activity against drug-resistant Streptococcus pneumoniae isolate 1635 after 14 passages by multi-step resistance selection technique; method in brief: as §1
# [15] = tested on: Streptococcus pneumoniae; assay: Antimicrobial activity against drug-resistant Streptococcus pneumoniae isolate 1077 after 49 passages with clindamycin measured after 10 antibiotic-free subculture by multi-step resistance selection technique
# [16] = tested on: Streptococcus pneumoniae; assay: Antimicrobial activity against drug-resistant Streptococcus pneumoniae isolate 3274 after 48 passages with Telithromycin measured after 10 antibiotic-free subculture by multi-step resistance selection technique; method in brief: as §2
# [17] = tested on: Streptococcus pneumoniae; assay: Antimicrobial activity against drug-resistant Streptococcus pneumoniae isolate 37 after 14 passages with Telithromycin measured after 10 antibiotic-free subculture by multi-step resistance selection technique
# [18] = tested on: Streptococcus pneumoniae; assay: Antimicrobial activity against drug-resistant Streptococcus pneumoniae isolate 3665 by NCCLS M7-A7 method
# [19] = tested on: Streptococcus pneumoniae; assay: Antimicrobial activity against drug-resistant Streptococcus pneumoniae isolate 3665 after 14 passages with Telithromycin measured after 10 antibiotic-free subculture by multi-step resistance selection technique
# [20] = tested on: Streptococcus pneumoniae; assay: Antimicrobial activity against drug-resistant Streptococcus pneumoniae isolate 3243 after 41 passages with clarithromycin measured after 10 antibiotic-free subculture by multi-step resistance selection technique
# [21] = tested on: Streptococcus pneumoniae; assay: Antimicrobial activity against drug-resistant Streptococcus pneumoniae isolate 3009 after 18 passages with levofloxacin measured after 10 antibiotic-free subculture by multi-step resistance selection technique; method in brief: as §2
# [22] = tested on: Streptococcus pneumoniae; assay: Antimicrobial activity against drug-resistant Streptococcus pneumoniae isolate 3665 after 38 passages with moxifloxacin measured after 10 antibiotic-free subculture by multi-step resistance selection technique
# [23] = tested on: Streptococcus pneumoniae; assay: Antimicrobial activity against drug-resistant Streptococcus pneumoniae isolate 1635 after 49 passages with clarithromycin measured after 10 antibiotic-free subculture by multi-step resistance selection technique
# [24] = tested on: Streptococcus pneumoniae; assay: Antimicrobial activity against drug-resistant Streptococcus pneumoniae isolate 3665 after 26 passages with clarithromycin measured after 10 antibiotic-free subculture by multi-step resistance selection technique
# [25] = tested on: Streptococcus pneumoniae; assay: Antimicrobial activity against drug-resistant Streptococcus pneumoniae isolate 1077 after 29 passages with azithromycin measured after 10 antibiotic-free subculture by multi-step resistance selection technique; method in brief: as §2
# [26] = tested on: Streptococcus pneumoniae; assay: Antimicrobial activity against drug-resistant Streptococcus pneumoniae isolate 3676 after 44 passages with clarithromycin measured after 10 antibiotic-free subculture by multi-step resistance selection technique
# [27] = tested on: Streptococcus pneumoniae; assay: Antimicrobial activity against drug-resistant Streptococcus pneumoniae isolate 1635 after 14 passages with azithromycin measured after 10 antibiotic-free subculture by multi-step resistance selection technique; method in brief: as §2
# [28] = tested on: Streptococcus pneumoniae; assay: Antimicrobial activity against drug-resistant Streptococcus pneumoniae isolate 3676 after 50 passages by multi-step resistance selection technique
# Method in brief: (§4)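 Daily serial passage in broth at subinhibitory drug levels: 1 ml cation-adjusted Mueller-Hinton broth with 5% lysed horse blood; fresh broth for tigecycline. Each day 10 μl inoculum taken from the tube one to two dilutions below MIC matching growth-control turbidity, used to set next MIC. Continued until ≥8-fold MIC rise, minimum 14, maximum 50 passages; MIC read by macrodilution.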
# [29] = tested on: Streptococcus pneumoniae; assay: Antimicrobial activity against drug-resistant Streptococcus pneumoniae isolate 3413 after 30 passages with Telithromycin measured after 10 antibiotic-free subculture by multi-step resistance selection technique; method in brief: as §2
# [30] = tested on: Streptococcus pneumoniae; assay: Antimicrobial activity against drug-resistant Streptococcus pneumoniae isolate 24 after 14 passages with Telithromycin measured after 10 antibiotic-free subculture by multi-step resistance selection technique; method in brief: as §2
# [31] = tested on: Streptococcus pneumoniae; assay: Antimicrobial activity against drug-resistant Streptococcus pneumoniae isolate 3274 after 50 passages by multi-step resistance selection technique; method in brief: as §3
# [32] = tested on: Streptococcus pneumoniae; assay: Antimicrobial activity against drug-resistant Streptococcus pneumoniae isolate 3243 by NCCLS M7-A7 method
# [33] = tested on: Streptococcus pneumoniae; assay: Antimicrobial activity against drug-resistant Streptococcus pneumoniae isolate 2527 after 50 passages by multi-step resistance selection technique; method in brief: as §1
# [34] = tested on: Streptococcus pneumoniae; assay: Antimicrobial activity against drug-resistant Streptococcus pneumoniae isolate 3676 after 50 passages with moxifloxacin measured after 10 antibiotic-free subculture by multi-step resistance selection technique
# [35] = tested on: Streptococcus pneumoniae; assay: Antimicrobial activity against drug-resistant Streptococcus pneumoniae isolate 3009 after 19 passages with moxifloxacin measured after 10 antibiotic-free subculture by multi-step resistance selection technique; method in brief: as §2
# [36] = tested on: Streptococcus pneumoniae; assay: Antimicrobial activity against drug-resistant Streptococcus pneumoniae isolate 1076 by NCCLS M7-A7 method
# [37] = tested on: Streptococcus pneumoniae; assay: Antimicrobial activity against drug-resistant Streptococcus pneumoniae isolate 3676 after 14 passages with Telithromycin measured after 10 antibiotic-free subculture by multi-step resistance selection technique
# [38] = tested on: Streptococcus pneumoniae; assay: Antimicrobial activity against drug-resistant Streptococcus pneumoniae isolate 1635 by NCCLS M7-A7 method
# [39] = tested on: Streptococcus pneumoniae; assay: Antimicrobial activity against drug-resistant Streptococcus pneumoniae isolate 3665 after 50 passages by multi-step resistance selection technique; method in brief: as §4
# [40] = tested on: Streptococcus pneumoniae; assay: Antimicrobial activity against drug-resistant Streptococcus pneumoniae isolate 3243 after 20 passages with moxifloxacin measured after 10 antibiotic-free subculture by multi-step resistance selection technique; method in brief: as §2
# [41] = tested on: Streptococcus pneumoniae; assay: Antimicrobial activity against drug-resistant Streptococcus pneumoniae isolate 1635 after 14 passages with clindamycin measured after 10 antibiotic-free subculture by multi-step resistance selection technique
# [42] = tested on: Streptococcus pneumoniae; assay: Antimicrobial activity against drug-resistant Streptococcus pneumoniae isolate 24 after 50 passages with moxifloxacin measured after 10 antibiotic-free subculture by multi-step resistance selection technique; method in brief: as §2
# [43] = tested on: Streptococcus pneumoniae; assay: Antimicrobial activity against drug-resistant Streptococcus pneumoniae isolate 3243 after 29 passages with Telithromycin measured after 10 antibiotic-free subculture by multi-step resistance selection technique; method in brief: as §2
# [44] = tested on: Streptococcus pneumoniae; assay: Antimicrobial activity against drug-resistant Streptococcus pneumoniae isolate 3009 by NCCLS M7-A7 method
# [45] = tested on: Streptococcus pneumoniae; assay: Antimicrobial activity against drug-resistant Streptococcus pneumoniae isolate 2527 after 20 passages with azithromycin measured after 10 antibiotic-free subculture by multi-step resistance selection technique; method in brief: as §2
# [46] = tested on: Streptococcus pneumoniae; assay: Antimicrobial activity against drug-resistant Streptococcus pneumoniae isolate 1077 after 49 passages by multi-step resistance selection technique; method in brief: as §1
# [47] = tested on: Streptococcus pneumoniae; assay: Antimicrobial activity against drug-resistant Streptococcus pneumoniae isolate 3009 after 25 passages with clarithromycin measured after 10 antibiotic-free subculture by multi-step resistance selection technique
# [48] = tested on: Streptococcus pneumoniae; assay: Antimicrobial activity against drug-resistant Streptococcus pneumoniae isolate 2527 by NCCLS M7-A7 method
# [49] = tested on: Streptococcus pneumoniae; assay: Antimicrobial activity against drug-resistant Streptococcus pneumoniae isolate 2527 after 14 passages with gemifloxacin measured after 10 antibiotic-free subculture by multi-step resistance selection technique; method in brief: as §2
# [50] = tested on: Streptococcus pneumoniae; assay: Antimicrobial activity against drug-resistant Streptococcus pneumoniae isolate 1077 after 15 passages with Telithromycin measured after 10 antibiotic-free subculture by multi-step resistance selection technique; method in brief: as §2
smiles,measurement,setting,value
CCC[C@@H]1C[C@@H](C(=O)N[C@@H]([C@H]2O[C@H](SC)[C@H](O)[C@@H](O)[C@H]2O)[C@H](C)Cl)N(C)C1 [CLINDAMYCIN],MIC,[1],2 µg/mL
same,MIC,[2],> 64 µg/mL
same,MIC,[3],0.03 µg/mL
same,MIC,[4],> 64 µg/mL
same,MIC,[5],0.016 µg/mL
same,MIC,[6],> 64 µg/mL
same,MIC,[7],0.016 µg/mL
same,MIC,[8],0.03 µg/mL
same,MIC,[9],0.008 µg/mL
same,MIC,[10],0.016 µg/mL
same,MIC,[11],0.5 µg/mL
same,MIC,[12],0.016 µg/mL
same,MIC,[13],> 64 µg/mL
same,MIC,[14],> 64 µg/mL
same,MIC,[15],8 µg/mL
same,MIC,[16],0.016 µg/mL
same,MIC,[17],> 64 µg/mL
same,MIC,[18],0.016 µg/mL
same,MIC,[19],0.03 µg/mL
same,MIC,[20],1 µg/mL
same,MIC,[21],0.5 µg/mL
same,MIC,[22],0.03 µg/mL
same,MIC,[23],0.25 µg/mL
same,MIC,[24],0.03 µg/mL
same,MIC,[25],4 µg/mL
same,MIC,[26],0.06 µg/mL
same,MIC,[27],0.03 µg/mL
same,MIC,[28],0.016 µg/mL
same,MIC,[29],0.06 µg/mL
same,MIC,[30],> 64 µg/mL
same,MIC,[31],0.008 µg/mL
same,MIC,[32],0.016 µg/mL
same,MIC,[33],0.016 µg/mL
same,MIC,[34],0.016 µg/mL
same,MIC,[35],0.5 µg/mL
same,MIC,[36],64 µg/mL
same,MIC,[37],0.03 µg/mL
same,MIC,[38],0.06 µg/mL
same,MIC,[39],0.03 µg/mL
same,MIC,[40],0.016 µg/mL
same,MIC,[41],> 64 µg/mL
same,MIC,[42],> 64 µg/mL
same,MIC,[43],0.03 µg/mL
same,MIC,[44],1 µg/mL
same,MIC,[45],0.06 µg/mL
same,MIC,[46],4 µg/mL
same,MIC,[47],1 µg/mL
same,MIC,[48],0.008 µg/mL
same,MIC,[49],0.016 µg/mL
same,MIC,[50],8 µg/mL
